Laboratory results as given in ChEMBL document CHEMBL1126311, “Novel functional M1 selective muscarinic agonists. 2. Synthesis and structure-activity relationships of 3-pyrazinyl-1,2,5,6-tetrahydro-1-methylpyridines. Construction of a molecular model for the M1 pharmacophore” (J Med Chem, 1992).

Assays:
[1] = molecular target: T1, Muscarinic acetylcholine receptor M1 (Rattus norvegicus, UniProt P08482); experiment: In vitro binding affinity against rat hippocampus M1 receptor using [3H]oxotremorine-M (Oxo-M) as radioligand; assay type: tissue-based
T1 sequence (P08482 whole entry): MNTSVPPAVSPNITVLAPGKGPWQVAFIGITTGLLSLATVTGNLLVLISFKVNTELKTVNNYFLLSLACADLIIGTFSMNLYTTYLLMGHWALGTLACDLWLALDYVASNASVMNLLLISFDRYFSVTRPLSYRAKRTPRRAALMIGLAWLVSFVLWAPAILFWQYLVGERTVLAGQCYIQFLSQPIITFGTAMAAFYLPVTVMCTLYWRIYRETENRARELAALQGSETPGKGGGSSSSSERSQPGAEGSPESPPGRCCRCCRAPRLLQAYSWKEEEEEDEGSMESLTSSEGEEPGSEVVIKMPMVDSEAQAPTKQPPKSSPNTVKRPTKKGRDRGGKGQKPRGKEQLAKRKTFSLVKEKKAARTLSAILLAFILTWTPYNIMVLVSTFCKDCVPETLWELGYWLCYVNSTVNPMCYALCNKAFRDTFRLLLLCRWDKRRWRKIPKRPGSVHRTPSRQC
Procedure, shortened: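 Male Sprague-Dawley rat hippocampal P2 membranes (10 mg tissue wet weight, about 0.1 mg protein) with 3 nM [3H]oxotremorine-M in 20 mM Tris-Cl pH 7.4, 1 mL, 15 min at 25 °C.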

Oryctolagus cuniculus [2] = species: Oryctolagus cuniculus; experiment: (§1) Efficacy at M1 receptor measured by the ability to inhibit the electrically stimulated twitch of the rabbit vas deferens; assay type: functional
Procedure, shortened: (§2)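 Cumulative concentration-effect curves with additions at 20-min intervals in two tissues; read-out twitch height decrease; if inhibition ≥50%, curves repeated in at least six tissues.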

[3] = molecular target: T1, Muscarinic acetylcholine receptor M1; experiment: In vitro binding affinity against rat hippocampus M1 receptor using [3H]pirenzepine (Pz) as radioligand; assay type: tissue-based
Procedure, shortened: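 Male Sprague-Dawley rat hippocampal P2 membranes (10 mg tissue wet weight, about 0.1 mg protein) with 1 nM [3H]pirenzepine in 20 mM Tris-Cl pH 7.4 containing 1 mM MnCl2, 1 mL, 60 min at 25 °C.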

Oryctolagus cuniculus [4] = species: Oryctolagus cuniculus; experiment: as §1; assay type: functional, organism-based; procedure, shortened: as §2
[5] = molecular target: T1, Muscarinic acetylcholine receptor M1; experiment: Displacement of [3H]oxotremorine-M (Oxo-M) from rat hippocampus muscarinic acetylcholine receptor M1; assay type: tissue-based
[6] = molecular target: T1, Muscarinic acetylcholine receptor M1; experiment: Displacement of [3H]pirenzepine (Pz) from rat hippocampus muscarinic acetylcholine receptor M1; assay type: tissue-based

| SMILES | IC50 [1] [µM] | Max (Oryctolagus cuniculus [2]) [%] | IC50 [3] [µM] | IC50 (Oryctolagus cuniculus [4]) [µM] | IC50 [5] [µM] | IC50 [6] [µM] |
| --- | --- | --- | --- | --- | --- | --- |
| CCCCCCOc1nccnc1C1=CCCN(C)C1 | 0.02 | 93 | 0.017 | 0.266 | – | – |
| CCCCCSc1nccnc1C1=CCCN(C)C1 | 0.013 | 18 | 0.01 | – | – | – |
| CCCCOc1nccnc1C1=CCCN(C)C1 | 0.017 | 0 | 0.017 | – | – | – |
| CCCCCCNc1nsnc1C1=CCCN(C)C1 | – | 65 | – | – | – | – |
| CCCCCOc1nccnc1C1=CCCN(C)C1 | 0.019 | 29 | 0.016 | – | – | – |
| CCCCCCOc1nonc1C1=CCCN(C)C1 | – | 47 | – | – | – | – |
| CCCOc1nccnc1C1=CCCN(C)C1 | 0.058 | 4 | 0.065 | – | – | – |
| COc1nccnc1C1=CCCN(C)C1 | 0.85 | 0 | 0.84 | – | – | – |
| CN1CCC=C(c2nccnc2Cl)C1 | – | – | – | – | 0.276 | > 1 |
| CCCOc1nsnc1C1=CCCN(C)C1 | – | 25 | – | – | – | – |
| CCOc1nccnc1C1=CCCN(C)C1 | 0.2 | 14 | 0.175 | – | – | – |
| CCCCCCSc1nccnc1C1=CCCN(C)C1 | 0.044 | 62 | 0.028 | 0.224 | – | – |
